Test results published in ChEMBL document CHEMBL1124407, “Synthesis of gastrin antagonists, analogues of the C-terminal tetrapeptide of gastrin, by introduction of a beta-homo residue” (J Med Chem, 1989).
Where a SMILES comes first, the peptide text is derived from it. [ ]: non-standard residue; d: D form. The star is where a group is joined. β3hF = N[C@H](CC(=O)O)Cc1ccccc1; Boc = CC(C)(C)OC(=O)*

Assays:
[1] = biological target: T1, Gastrin/cholecystokinin type B receptor (Rattus norvegicus) (UniProt P30553); assay: Activity in vivo gastrin-induced acid secretion in rats; assay type: functional, organism-based
T1 sequence (whole entry): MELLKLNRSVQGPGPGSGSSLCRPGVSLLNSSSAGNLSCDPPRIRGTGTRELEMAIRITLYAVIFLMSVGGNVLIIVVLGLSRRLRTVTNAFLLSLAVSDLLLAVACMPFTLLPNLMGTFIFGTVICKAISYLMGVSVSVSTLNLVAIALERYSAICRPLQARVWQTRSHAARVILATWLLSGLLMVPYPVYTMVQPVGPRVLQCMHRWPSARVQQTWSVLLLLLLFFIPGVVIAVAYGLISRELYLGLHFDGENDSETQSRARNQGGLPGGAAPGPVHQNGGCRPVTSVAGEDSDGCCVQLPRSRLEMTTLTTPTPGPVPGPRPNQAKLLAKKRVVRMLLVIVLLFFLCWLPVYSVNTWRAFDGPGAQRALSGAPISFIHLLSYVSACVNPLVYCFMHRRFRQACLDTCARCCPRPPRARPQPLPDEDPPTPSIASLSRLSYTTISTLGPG
In short: (§1)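 Anesthetized rats; cumulative gastric pH recorded over time as the index of acid secretion. Peptides and (Leu15)-human gastrin I were given as intravenous bolus in 0.9% NaCl. Secreted H+ was taken from the difference between stimulated and basal traces. For inhibition, peptide in alkaline water was injected together with gastrin (usually 80 pmol) at various doses. Response was expressed as percent of the gastrin-alone H+ output.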

Rattus norvegicus = assay: Activity of compound on in vivo gastrin-induced acid secretion in rats; Agonist; assay type: functional, organism-based; conditions: filed as agonist; in short: as §1

## CC(C)C[C@@H](CC(=O)NC(CC(=O)O)C(=O)NCCc1ccccc1)NC(=O)[C@@H](Cc1c[nH]c2ccccc12)NC(=O)OC(C)(C)C (stereo partly drawn)
[1]
  ED50: 0.5 mg/kg

## CC(C)C[C@H](NC(=O)[C@H](Cc1c[nH]c2ccccc12)NC(=O)OC(C)(C)C)C(=O)N[C@H](CC(=O)O)CC(=O)N[C@@H](Cc1ccccc1)C(N)=O
[1]
  ED50: 0.1 mg/kg

## CC(C)CC(CC(=O)NC(CC(=O)O)C(=O)NCc1ccccc1)NC(=O)C(Cc1c[nH]c2ccccc12)NC(=O)OC(C)(C)C (stereo not drawn)
[1]
  ED50: 0.5 mg/kg

## CC(C)CC(NC(=O)[C@@H](Cc1c[nH]c2ccccc12)NC(=O)OC(C)(C)C)C(=O)N[C@H](CC(=O)O)CC(=O)NC(Cc1ccccc1)C(N)=O (stereo in doubt)
[1]
  ED50: 2.5 mg/kg

## CC(C)CC(NC(=O)[C@@H](Cc1c[nH]c2ccccc12)NC(=O)OC(C)(C)C)C(=O)N[C@H](CC(=O)O)CC(=O)NCCc1ccccc1 (stereo in doubt)
[1]
  ED50: 2.5 mg/kg

## CC(C)C[C@@H](CC(=O)NC(CC(=O)O)C(=O)NCc1ccccc1)NC(=O)[C@@H](Cc1c[nH]c2ccccc12)NC(=O)OC(C)(C)C (stereo partly drawn)
[1]
  ED50: 5 mg/kg

## CC(C)CC(NC(=O)[C@@H](Cc1c[nH]c2ccccc12)NC(=O)OC(C)(C)C)C(=O)N[C@H](CC(=O)O)CC(=O)NCc1ccccc1 (stereo in doubt)
[1]
  ED50: 1 mg/kg

## CC(C)CC(CC(=O)N[C@H](CC(=O)O)C(=O)NCCc1ccccc1)NC(=O)C(Cc1c[nH]c2ccccc12)NC(=O)OC(C)(C)C (stereo partly drawn)
[1]
  ED50: 0.8 mg/kg

## CC(C)C[C@@H](CC(=O)N[C@@H](CC(=O)O)C(=O)N[C@@H](Cc1ccccc1)C(N)=O)NC(=O)[C@H](Cc1c[nH]c2ccccc12)NC(=O)OC(C)(C)C
[1]
  ED50: 1.5 mg/kg

## CC(C)CC(CC(=O)N[C@H](CC(=O)O)C(=O)NCc1ccccc1)NC(=O)C(Cc1c[nH]c2ccccc12)NC(=O)OC(C)(C)C (stereo partly drawn)
[1]
  ED50: 1.5 mg/kg

## CC(C)C[C@H](NC(=O)[C@H](Cc1c[nH]c2ccccc12)NC(=O)OC(C)(C)C)C(=O)N[C@H](CC(=O)O)CC(=O)N[C@H](Cc1ccccc1)C(N)=O
[1]
  ED50: 0.1 mg/kg

## CC(C)CC(CC(=O)NC(CC(=O)O)C(=O)NCCc1ccccc1)NC(=O)C(Cc1c[nH]c2ccccc12)NC(=O)OC(C)(C)C (stereo not drawn)
[1]
  ED50: 0.5 mg/kg

## CC(C)C[C@H](CC(=O)N[C@@H](CC(=O)O)C(=O)N[C@@H](Cc1ccccc1)C(N)=O)NC(=O)[C@@H](Cc1c[nH]c2ccccc12)NC(=O)OC(C)(C)C
[1]
  ED50: 7.5 mg/kg

## CC(C)C[C@H](NC(=O)[C@H](Cc1c[nH]c2ccccc12)NC(=O)OC(C)(C)C)C(=O)N[C@@H](CC(=O)O)C(=O)N[C@@H](Cc1ccccc1)C(N)=O (Boc-WLDF-NH2)
Rattus norvegicus
  ED50: Agonist

## CC(C)C[C@H](NC(=O)[C@H](Cc1c[nH]c2ccccc12)NC(=O)OC(C)(C)C)C(=O)N[C@H](CC(=O)O)CC(=O)NCCc1ccccc1
[1]
  ED50: 0.5 mg/kg

## CC(C)C[C@H](NC(=O)[C@H](Cc1c[nH]c2ccccc12)NC(=O)OC(C)(C)C)C(=O)N[C@H](CC(=O)O)CC(=O)NCc1ccccc1
[1]
  ED50: 0.2 mg/kg

## CC(C)CC(CC(=O)N[C@H](CC(=O)O)C(=O)N[C@H](Cc1ccccc1)C(N)=O)NC(=O)C(Cc1c[nH]c2ccccc12)NC(=O)OC(C)(C)C (stereo partly drawn)
[1]
  ED50: 5 mg/kg

## CC(C)C[C@H](NC(=O)[C@H](Cc1c[nH]c2ccccc12)NC(=O)OC(C)(C)C)C(=O)N[C@@H](CC(=O)O)C(=O)N[C@H](CC(N)=O)Cc1ccccc1 (Boc-WLD[β3hF]-NH2)
[1]
  ED50: 7 mg/kg
